Laboratory results reported in ChEMBL document CHEMBL1154198, “Chemical genetics of Plasmodium falciparum” (Nature, 2010).

Key:
Plasmodium falciparum [1] = assay: ST_JUDE: Plasmodium falciparum 3D7 EC50 (uM) as measured by SYBR green dye; format: functional, organism-based
Plasmodium falciparum [2] = assay: ST_JUDE: Plasmodium falciparum K1 EC50 (uM) as measured by SYBR green dye; format: functional, organism-based
Plasmodium falciparum [3] = assay: ST_JUDE: Cytotoxicity against Plasmodium falciparum 3D7; format: functional, organism-based
Outline: (§1)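 Asexual P. falciparum grown in human erythrocytes, exposed to compounds for 72 h, and growth read as the DNA quantity in treated versus control cultures. Dose-response run at 12 concentrations from 10 μM to 5 nM.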

Plasmodium falciparum [4] = assay: ST_JUDE: Cytotoxicity against Plasmodium falciparum K1; format: functional, organism-based; outline: as §1
Plasmodium falciparum [5] = assay: ST_JUDE: Cytotoxicity against Plasmodium falciparum V1/S; format: functional, organism-based
Toxoplasma gondii = assay: ST_JUDE: Growth inhibition of to Toxoplasma gondii, in human U-2OS cells, as measured by luciferase.; format: functional, organism-based; conditions: RH, U2OS
Outline: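 T. gondii parasites engineered to express luciferase; drug sensitivity read by luminescence.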

Trypanosoma brucei = assay: ST_JUDE: Cytotoxicity using luciferase to measure ATP as an indicator of the viability of Trypanosoma brucei; format: functional, organism-based
Leishmania major = assay: ST_JUDE: Cytotoxicity using Alamar Blue to measure viability of Leishmania major; format: functional, organism-based
Outline: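 L. major promastigotes; drug susceptibility read with Alamar Blue.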

[6] = ST_JUDE: Cytotoxicity using luciferase to measure ATP as an indicator of the viability of human foreskin fibroblast cells (BJ); format: toxicity, cell-based
[7] = ST_JUDE: Cytotoxicity using luciferase to measure ATP as an indicator of the viability of human epithelial hepatocellular carcinoma cells (HepG2); format: toxicity, cell-based
[8] = ST_JUDE: Cytotoxicity using luciferase to measure ATP as an indicator of the viability of human epithelial embryonic kidney cells (HEK293); format: toxicity, cell-based
[9] = ST_JUDE: Cytotoxicity using luciferase to measure ATP as an indicator of the viability of human Burkitt''s lymphoma lymphoblast cells (Raji); format: toxicity, cell-based
Plasmodium falciparum [10] = assay: ST_JUDE: Cytotoxicity against Plasmodium falciparum Dd2; format: functional, organism-based
Plasmodium falciparum [11] = assay: ST_JUDE: Cytotoxicity against Plasmodium falciparum W2; format: functional, organism-based
Plasmodium falciparum [12] = assay: ST_JUDE: Cytotoxicity against Plasmodium falciparum SB-A6; format: functional, organism-based
Plasmodium falciparum [13] = assay: ST_JUDE: Cytotoxicity against Plasmodium falciparum D10 transfected with yeast DHOD; format: functional, organism-based

| SMILES | EC50 (Plasmodium falciparum [1]) | EC50 (Plasmodium falciparum [2]) | EC50 (Plasmodium falciparum [3]) | EC50 (Plasmodium falciparum [4]) | EC50 (Plasmodium falciparum [5]) | EC50 (Toxoplasma gondii) | EC50 (Trypanosoma brucei) | EC50 (Leishmania major) | EC50 [6] | EC50 [7] | EC50 [8] | EC50 [9] | EC50 (Plasmodium falciparum [10]) | EC50 (Plasmodium falciparum [11]) | EC50 (Plasmodium falciparum [12]) | EC50 (Plasmodium falciparum [13]) |
| --- | --- | --- | --- | --- | --- | --- | --- | --- | --- | --- | --- | --- | --- | --- | --- | --- |
| COc1ccc(NC(=O)C2c3ccccc3C(=O)N(CC(C)C)C2c2cccs2)cc1OC (stereo not drawn) | 50.1 nM | 51.8 nM | 105 nM | 110 nM | 132 nM | > 24100 nM | 6930 nM | > 18800 nM | > 44000 nM | > 44000 nM | > 44000 nM | > 44000 nM | 123 nM | 49.6 nM | 90 nM | 91.3 nM |
| CCOc1cc2c(cc1OCC)C(c1cc(C)c(O)c(C)c1)NCC2 (stereo not drawn) | 1830 nM | 587 nM | 1300 nM | 439 nM | 868 nM | > 28500 nM | 14800 nM | > 22200 nM | > 52000 nM | > 52000 nM | > 52000 nM | > 52000 nM | 420 nM | 451 nM | 3000 nM | 2770 nM |
| Fc1ccc(Nc2nc(NCc3ccccc3)c3ccccc3n2)cc1 | 902 nM | 782 nM | 626 nM | 962 nM | 2580 nM | > 22300 nM | 7890 nM | 2.4 nM | 15200 nM | 6780 nM | 16800 nM | 13700 nM | 644 nM | 3540 nM | 321 nM | 868 nM |
| CCCO/C(O)=C1\C(C)=NC2=C(C(=O)CC(c3ccc(OC)c(OC)c3)C2)C1c1ccccc1Cl (stereo not drawn) | 24.7 nM | 16.7 nM | 75.2 nM | 37.1 nM | 66 nM | > 21400 nM | 9300 nM | > 16700 nM | > 39100 nM | > 39100 nM | > 39100 nM | > 39100 nM | 50 nM | 17 nM | 26.2 nM | 36.9 nM |
| CCO/C(O)=C1\C(C)=NC2=C(C(=O)CC(c3ccc(OC)c(OC)c3)C2)C1c1ccccc1Cl (stereo not drawn) | 60.4 nM | 138 nM | 70.2 nM | 91.3 nM | 118 nM | > 24400 nM | 9640 nM | > 19100 nM | > 44600 nM | > 44600 nM | > 44600 nM | > 44600 nM | 60.8 nM | 16.5 nM | 56.1 nM | 57.3 nM |
| C=CC[n+]1c(C=C2C=CN(CC)C=C2)sc2ccccc21 | 425 nM | 305 nM | 1000 nM | > 7250 nM | 1270 nM | > 15500 nM | 1510 nM | 20.8 nM | > 28200 nM | > 28200 nM | > 28200 nM | 1240 nM | 696 nM | > 7250 nM | 1310 nM | 1290 nM |
| Cn1c(=O)c2c(-c3ccc(C(C)(C)C)cc3)n(-c3cc(Cl)ccc3O)cc2n(C)c1=O | 1140 nM | 1220 nM | > 10200 nM | > 10200 nM | 988 nM | > 21700 nM | 6750 nM | > 16900 nM | > 39500 nM | > 39500 nM | > 39500 nM | > 39500 nM | 1270 nM | 780 nM | 976 nM | 982 nM |
| CCCO/C(O)=C1\C(C)=NC2=C(C(=O)CC(c3ccc(OC)c(OC)c3)C2)C1c1ccccc1F (stereo not drawn) | 50 nM | 51.7 nM | 111 nM | 82.5 nM | 106 nM | > 22500 nM | 6570 nM | > 17600 nM | 1.8 nM | > 41100 nM | 35900 nM | > 41100 nM | 89.4 nM | 63.9 nM | 36.3 nM | 40.5 nM |
| COc1ccccc1C1CC2=NC(C)=C(C(=O)OC(C)C)C(c3ccc(Cl)cc3)C2=C(O)C1 (stereo not drawn) | 1280 nM | 688 nM | 1010 nM | 641 nM | 846 nM | > 16400 nM | 680 nM | > 12800 nM | > 29900 nM | > 29900 nM | > 29900 nM | > 29900 nM | 1100 nM | > 7680 nM | 753 nM | 780 nM |
| Cc1cccc(N2CCN(Cc3cc(Br)ccc3O)CC2)c1C | 425 nM | 153 nM | 372 nM | 178 nM | 255 nM | > 15300 nM | > 26700 nM | > 11900 nM | > 27900 nM | > 27900 nM | > 27900 nM | > 27900 nM | 521 nM | > 7160 nM | 699 nM | 576 nM |
| OC(CNC1CCCC1)Cn1c2ccccc2c2ccccc21 (stereo not drawn) | 1080 nM | 163 nM | 1690 nM | 620 nM | 813 nM | > 22200 nM | 3410 nM | > 17400 nM | 20300 nM | 14800 nM | 31500 nM | > 40600 nM | 889 nM | 879 nM | 3170 nM | 2690 nM |
| CCOc1cc2c(cc1OCC)C(c1cc(Cl)ccc1O)NCC2 (stereo not drawn) | 898 nM | 243 nM | 1820 nM | 722 nM | 1320 nM | > 25700 nM | 9490 nM | > 20100 nM | > 46900 nM | 21000 nM | > 46900 nM | > 46900 nM | 2010 nM | 732 nM | 3500 nM | 3570 nM |
| O=[N+]([O-])c1cc(CN2CCN(c3cccc(C(F)(F)F)c3)CC2)c2cccnc2c1O | 1280 nM | 1190 nM | 676 nM | > 8180 nM | > 8180 nM | > 17500 nM | 1350 nM | > 13600 nM | > 31900 nM | > 31900 nM | > 31900 nM | > 31900 nM | 791 nM | > 8180 nM | 642 nM | 1080 nM |
